Insulin prom up: MIN6 insulin promoter up-regulation; MIN6 insulin promoter-GFP reporter, high-content imaging; active compounds read high; z-score at 5 µM; 0.3% of 190,000 active;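 active = z-score above 3 at 5 µM with at least 500 cells counted in the well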
INS promoter inh: TRM-6 insulin promoter activity inhibition. AID 1273. TRM-6 cells (human fetal islet line), insulin promoter-eGFP reporter, imaging; reporter expression induced with tamoxifen. 0.9% of 130,000 active. inhibition, % at 2 µM;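 active = inhibition above the mean plus 3 SD, with well images judged a real hit on visual review, cut at about 60% in these data, passing the limit was not always enough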
Dynein cargo inh: blocks dynein driven cargo transport along microtubules. 3617.4 mouse cells, GR-EGFP nuclear translocation imaging; test concentration mostly 20 µM; stimulated with dexamethasone, 1 µM; active compounds read low. z-score, hits read low. 0.47% of 220,000 active;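 active = plate z-score of nuclear minus cytoplasmic receptor signal below a set negative limit, without overly bright fluorescence or cell loss, cut at about -3.5 in these data, passing the limit was not always enough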;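 note: z-score of nuclear minus cytoplasmic ring GR-EGFP intensity difference per well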
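Also added: dexamethasone, 1.0 µM final. Medium: tet-free, stripped-serum medium. Detection: fixed, Hoechst-stained cells imaged at 10x for EGFP. Read-out: nuclear-to-cytoplasmic GR-EGFP distribution per well. Times: induction 48 h, compound 1 h, agonist 30 min.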
Autophagy HCS: modulators of autophagy | MEF GFP-LC3 puncta imaging; test concentration mostly 10 µM | calls only at 10 µM (by protocol) | 0.98% of 190,000 active;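 active = percentage of spot-positive cells more than 3 SD above its plate mean, without a fluorescence outlier flag or 80% toxicity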
Numbers stand for hits; 0 = inactive; ? = inconclusive; - = no result given; + = active, no number. Shown are actives, neighbours in structure and some others; about 2% of the full set was active somewhere.

SMILES	Insulin prom up	INS promoter inh	Dynein cargo inh	Autophagy HCS
CCOC(=O)c1sc2nc(C)n(N)c(=O)c2c1C	0	0	0	0
COC(=O)Cn1c2ccc(F)cc2c2nc(C)sc21	0	-	0	0
Cc1cc(C)n(Cc2cc(C(=O)O)c3ccccc3n2)n1	0	-	0	0
CCCn1c(=O)[nH]c(=O)c2c1nc(-c1cccs1)n2CCOC	0	0	0	0
Cc1csc(NC(=O)C(NC(=O)c2ccccc2F)C(C)C)n1 (stereo not drawn)	0	0	0	0
Cc1cc2[nH]c3c(c[n+](C)c4ccccc34)c2cc1C	?	-	-4.4	+
O=C(Cn1nnc2ccccc21)c1ccc(Cl)cc1	0	-	0	-
CCc1ccc2c(c1)c1nc(C)sc1n2CC	0	-	0	0
Cc1ccc(CNS(=O)(=O)NCc2cccs2)cc1	0	76.9	0	0
CCOC(=O)c1nn(-c2ccccc2)c2nnc(Cc3ccc(C)cc3)c(=O)n12	0	77	0	0
CCc1ccc(CN2CCCC(CNS(=O)(=O)c3ccc(OC)cc3)C2)cc1 (stereo not drawn)	0	-	0	+
Cc1cc(C)c2c3c(sc2n1)C1(CCSCC1)C(C#N)=C(N)O3	0	0	0	0
COc1cc2c3nnc(-c4ccc(F)cc4)c-3cn(Cc3ccccc3)c2cc1OC	-	-	0	+
Nc1nc(SCc2ccccc2Cl)nc2nc3c(cc12)CCCC3	0	-	0	0
Cc1cc(NC(=O)c2ccccc2F)on1	0	0	0	0
O=C(c1cccc(C(=O)N2CCN(c3ccccc3)CC2)c1)N1CCN(c2ccccc2)CC1	0	0	0	0
O=C(Nc1ccc(Cl)cc1)N1CC=CCC1	0	63	0	0
Cc1ccc(-n2ncc(C(=O)Nc3cc(Cl)ccc3Cl)c2C2CCNCC2)cc1	0	0	0	+
O=C(NC(=S)Nc1ccc(N2CCOCC2)cc1)c1cncc(Br)c1	0	67	0	0
CCOC(=O)CC(NS(=O)(=O)c1ccc(OC)c(C)c1)c1cccc([N+](=O)[O-])c1 (stereo not drawn)	-	0	0	+
COc1cc(S(=O)(=O)Nc2cccc(C)c2)ccc1N=Cc1c(C)[nH]n(-c2ccccc2)c1=O	0	0	0	0
Nc1nc(-c2ccccn2)nc(N)c1Cc1ccc(Cl)cc1Cl	0	0	0	+
O=C(CN1CCOc2ccccc21)NCc1ccc(Cl)cc1	0	0	0	0
COc1ccc(C2=NOC(C(=O)Nc3ccc(C(C)=O)cc3)C2)cc1OC (stereo not drawn)	-	-	0	0
COc1ccc2c(C(=O)CN(C)C3CCCCC3)c[nH]c2c1	4.45	0	0	0
SMILES	Insulin prom up	INS promoter inh	Dynein cargo inh	Autophagy HCS
Fc1ccc(-n2ncc3c(SCc4cccnc4)ncnc32)cc1	0	-	0	0
CCCCN=c1sc(C(=O)OC)cc(=O)n1CCCC	0	?	0	0
COc1ccc(Nc2c3c(nc4c(-c5ccccc5)c(C)nn24)CCC3)cc1	0	90.8	0	0
COc1cc(C#N)c(N=C(SCC#N)N2CCOCC2)cc1OC	0	-	0	0
COCCN1C(=O)/C(=C/c2ccc(N3CCCC3)cc2)SC1=S	-	-	0	+
COc1ccc(CN2CCNC(=O)C2CC(=O)NCCC2=CCCCC2)cc1OC (stereo not drawn)	0	-	0	0
Cc1ccc(N2CCN(c3ccc(NC(=O)CCC(=O)O)cc3)CC2)cc1	0	73	0	0
O=C1C(=Cc2cccn2-c2ccc(O)cc2)C(=O)c2ccccc21	-	0	0	+
CCN(CC)c1cccc(OCC(=O)N(C)CCC#N)c1	0	-	0	+
O=C(Cn1c(=O)oc2cc(S(=O)(=O)N3CCCCC3)ccc21)N1CCc2ccccc21	0	-	0	+
C/C(=N/NC(=O)c1ccc(C)s1)c1cccc(NC(=O)COc2ccc(Cl)cc2Cl)c1	0	0	0	0
C=CCn1c2ccccc2n2nc(C)c(=O)nc12	0	81	0	0
O=C(COC(=O)c1cc(S(=O)(=O)N2CCOCC2)ccc1O)NCC1CCCO1 (stereo not drawn)	3.8	0	0	0
CC(=O)c1cnc(-c2ccccn2)s1	0	0	0	0
Cc1nc2c3cc(F)ccc3n(Cc3ccc(F)cc3)c2s1	0	76.7	0	0
Fc1ccc(CNc2ncnc3c2cnn3-c2ccccc2)cc1	0	0	0	+
CC(=O)c1cnc(-c2ccccc2Cl)s1	0	76.9	0	0
O=C(Nc1ccc(Cl)cc1)c1cccs1	0	0	0	0
CC1CCN(S(=O)(=O)c2ccc3c(c2)C(=NO)c2cc(S(=O)(=O)N4CCC(C)CC4)ccc2-3)CC1	?	0	0	+
COCCn1c(Cc2cccn2C)nnc1SCC(=O)NCc1ccc2c(c1)OCO2	0	-	0	0
Cc1ccc(CNCC(=O)Nc2ccc(N3CCOCC3)cc2)cc1	0	-	0	-
CCOC(=O)c1cnc2ccc(OC)cc2c1Nc1ccc2c(c1)OCCO2	0	0	0	0
CCN(CC)c1ccc(/C=N/Nc2nc(C)cc(=O)[nH]2)c(O)c1	?	85	0	0
COc1cc2c(cc1NC(=O)/C=C/c1ccccc1)oc1ccccc12	0	0	0	+
COc1ccc(-c2ncncc2-c2csc(C)n2)c(O)c1	0	0	0	+
SMILES	Insulin prom up	INS promoter inh	Dynein cargo inh	Autophagy HCS
Cc1nn2c(NCc3ccccn3)c3c(nc2c1-c1ccccc1)CCC3	0	-	0	-
CC(C)C1Oc2cc3oc(=O)ccc3cc2C1=O (stereo not drawn)	0	-	0	0
COc1ccc(N=N/C(=C\O)C(=O)c2cccs2)cc1	0	0	0	0
O=C(CSc1nc2ccc(Cl)cc2o1)NCc1ccc2c(c1)OCO2	3.95	0	0	0
CC(=O)N/C(=C/c1ccc(OS(=O)(=O)c2ccc(C)cc2)cc1)C(=O)NCCCO	0	-	0	-
C/C(=C\C(=O)c1ccc(Cl)cc1)Nc1ccc(N2CCOCC2)cc1	0	0	0	+
C/C(=N/NC(=O)c1cccs1)c1ccc(NC(=O)COc2ccc(Cl)cc2Cl)cc1	0	-	0	+
COc1cccc2sc(Nc3nnc(-c4ccccc4Cl)o3)nc12	-	-	0	+
C=CCN1C(=O)/C(=C2/Sc3ccc(OC)cc3N2C)SC1=Nc1cccc(O)c1	0	0	0	+
O=C(Cn1nc(-c2ccccc2)ccc1=O)NCC1COCCO1 (stereo not drawn)	-	100	0	0
Cc1ccc(OCCCCn2ccnc2)c(Cl)c1	0	73	0	0
O=C(Nc1ccc(Oc2cccc(C(F)(F)F)c2)nc1)c1cccs1	0	-	0	-
COC(=O)CN1C(=S)N(Cc2ccccc2)C(=O)C1CC(=O)Nc1ccc(OC)cc1 (stereo not drawn)	-	80	0	0
Cc1c(C(=O)Nc2ccc(Cl)cc2)c2ccccn2c1C(=O)c1ccc([N+](=O)[O-])cc1	0	0	0	+
CCOC(=O)c1c(NC(=O)CSc2nnc(-c3ccc(OC)cc3)o2)sc2c1CCC2	-	0	0	+
O=C(Nc1ccc(Cl)cc1)Nc1ccccc1Sc1ncc([N+](=O)[O-])s1	0	-	0	-
CC(=O)NC(Cc1ccccc1)C(=O)N1CCN(C(=O)c2ccco2)CC1 (stereo not drawn)	0	0	0	0
Cc1ccc(NC(=O)Cc2cc(C(=O)O)c3ccccc3n2)c(C)c1	0	-	0	0
CCn1c2ccc(OC)cc2c2nc3ccccc3nc21	0	0	0	0

Bioassay records as filed in PubChem.
